# Measured values published in BindingDB's records for doi:10.1021/jm1008924 (Genentech, 2011).
# Legend:
# Sonic hedgehog protein [1] = biological target: T1, Sonic hedgehog protein (Homo sapiens, UniProt Q15465); assay: Inhibition of human SHH pathway in mouse S12 cells assessed as GLI-mediated transcriptional activity after 48 hrs by luciferase reporter gene assay
# Sonic hedgehog protein [2] = biological target: T1, Sonic hedgehog protein; assay: Inhibition of human SHH pathway in mouse S12 cells assessed as GLI-mediated transcriptional activity after 48 hrs by luciferase reporter gene assay in presence of 0.5 mg/mL human alpha-1-acid glycoprotein
# Summary of the method: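 Mouse C3H10T1/2-derived S12 cells carrying a stably integrated GLI-luciferase reporter. Grown in high-glucose DMEM with 10% FBS, replated, then switched to 0.5% FBS to induce cilia. Shh, human AAG (0, 0.5, 1 or 5 mg/mL) and compound added. Luciferase (Dual-Glo) read after 48 h. Mean of four experiments ±SD.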
# T1 sequence (Q15465 24-197 limits assumed): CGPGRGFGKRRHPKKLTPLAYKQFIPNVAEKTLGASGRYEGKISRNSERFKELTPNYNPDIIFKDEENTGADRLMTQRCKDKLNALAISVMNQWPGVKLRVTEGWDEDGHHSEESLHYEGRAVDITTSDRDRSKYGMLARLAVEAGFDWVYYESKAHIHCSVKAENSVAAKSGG
structure (smiles),measurement,setting,value
CS(=O)(=O)c1ccc(C(=O)Nc2ccc(Cl)c(-c3ccccn3)c2)c(Cl)c1 [2-chloro-N-(4-chloro-3-(pyridin-2-yl)phenyl)-4-(methylsulfonyl)benzamide],IC50,Sonic hedgehog protein [1],15 nM
same,IC50,Sonic hedgehog protein [2],1750 nM
